Results: ChEMBL document CHEMBL1140227, “Histone deacetylase inhibitors through click chemistry” (J Med Chem, 2008)

Tests used:
Type in all cases: functional
Leukemia cell = assay: cells; conditions: Homo sapiens
cells [1] = conditions: Homo sapiens, Cancer cell lines
SF-295 = assay: Growth inhibition of human SF295 cells at 10 uM relative to control; conditions: values are per cent of control
Outline: (§1)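 Single-dose preliminary screen in the NCI human cancer cell line panel, run by the NIH. Percent inhibition of cell line growth was calculated by comparison with untreated samples.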

MDA-MB-435 = assay: Growth inhibition of human MDA-MB-435 cells at 10 uM relative to control; conditions: values are per cent of control
Outline: as §1

MDA-MB-468 = assay: Growth inhibition of human MDA-MB-468 cells at 10 uM relative to control; conditions: values are per cent of control
Outline: as §1

SW-620 = assay: Growth inhibition of human SW620 cells at 10 uM relative to control; conditions: values are per cent of control
Outline: (§2)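 Single-dose NCI human tumour cell line screen, run by the NIH. Percent inhibition of cell line growth was calculated by comparison with untreated samples.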

OVCAR-4 = assay: Growth inhibition of human OVCAR4 cells at 10 uM relative to control; conditions: values are per cent of control
Outline: as §1

PC-3 = assay: Growth inhibition of human PC3 cells at 10 uM relative to control; conditions: values are per cent of control
Outline: as §1

cells [2] = conditions: Homo sapiens, Cancer cell lines; remark: listed apart in the source
SN12C = assay: Growth inhibition of human SN12C cells at 10 uM relative to control; conditions: values are per cent of control
Outline: as §1

MDA-MB-231 = assay: Growth inhibition of human MDA-MB-231 cells at 10 uM relative to control; conditions: values are per cent of control
Outline: as §1

Melanoma cell = assay: cells; conditions: Homo sapiens
CAKI-1 = assay: Growth inhibition of human Caki1 cells at 10 uM relative to control; conditions: values are per cent of control
Outline: as §1

MCF7 = assay: Growth inhibition of human MCF7 cells at 10 uM relative to control; conditions: values are per cent of control
Outline: as §1

NCI-H460 = assay: Growth inhibition of human NCI-H460 cells at 10 uM relative to control; conditions: values are per cent of control
Outline: as §1

HOP-92 = assay: Growth inhibition of human HOP92 cells at 10 uM relative to control; conditions: values are per cent of control
Outline: as §1

OVCAR-3 = assay: Growth inhibition of human OVCAR-3 cells at 10 uM relative to control; conditions: values are per cent of control
Outline: as §1

A549 = assay: Growth inhibition of human A549 cells at 10 uM relative to control; conditions: values are per cent of control
Outline: as §1

UACC-62 = assay: Growth inhibition of human UACC62 cells at 10 uM relative to control; conditions: values are per cent of control
Outline: as §2

ACHN = assay: Growth inhibition of human ACHN cells at 10 uM relative to control; conditions: values are per cent of control
Outline: as §1

SK-OV-3 = assay: Growth inhibition of human SKOV3 cells at 10 uM relative to control; conditions: values are per cent of control
Outline: as §1

MOLT-4 = assay: Growth inhibition of human MOLT4 cells at 10 uM relative to control; conditions: values are per cent of control
Outline: as §1

M14 = assay: Growth inhibition of human M14 cells at 10 uM relative to control; conditions: values are per cent of control
Outline: as §1

NCI-H226 = assay: Growth inhibition of human NCI-H226 cells at 10 uM relative to control; conditions: values are per cent of control
Outline: as §1

cells [3] = conditions: Homo sapiens, Cancer cell lines; remark: listed apart in the source
A498 = assay: Growth inhibition of human A498 cells at 10 uM relative to control; conditions: values are per cent of control
Outline: as §1

U-251 = assay: Growth inhibition of human U251 cells at 10 uM relative to control; conditions: values are per cent of control
Outline: as §2

TK-10 = assay: Growth inhibition of human TK10 cells at 10 uM relative to control; conditions: values are per cent of control
Outline: as §2

SF-539 = assay: Growth inhibition of human SF539 cells at 10 uM relative to control; conditions: values are per cent of control
Outline: as §1

SF-268 = assay: Growth inhibition of human SF268 cells at 10 uM relative to control; conditions: values are per cent of control
Outline: as §1

NCI/ADR-RES = assay: Growth inhibition of human NCI/ADR-RES cells at 10 uM relative to control; conditions: values are per cent of control
Outline: as §1

NCI-H522 = assay: Growth inhibition of human NCI-H522 cells at 10 uM relative to control; conditions: values are per cent of control
Outline: as §1

HCC 2998 = assay: Growth inhibition of human HCC2998 cells at 10 uM relative to control; conditions: values are per cent of control
Outline: as §1

K562 = assay: Growth inhibition of human K562 cells at 10 uM relative to control; conditions: values are per cent of control
Outline: as §1

HL-60(TB) = assay: Growth inhibition of human HL-60(TB) cells at 10 uM relative to control; conditions: read-out: INH
Outline: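 Single-dose cell line screen run by the NCI (NIH) in its human cancer cell line panel, which includes the leukemia line HL-60(TB). Percent growth inhibition was calculated by comparison with untreated samples.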

LOX IMVI = assay: Growth inhibition of human LOXIMVI cells at 10 uM relative to control; conditions: values are per cent of control
Outline: as §1

OVCAR-8 = assay: Growth inhibition of human OVCAR8 cells at 10 uM relative to control; conditions: values are per cent of control
Outline: as §1

SK-MEL-2 = assay: Growth inhibition of human SK-MEL-2 cells at 10 uM relative to control; conditions: values are per cent of control
Outline: as §1

HT-29 = assay: Growth inhibition of human HT-29 cells at 10 uM relative to control; conditions: values are per cent of control
Outline: as §1

BT-549 = assay: Growth inhibition of human BT549 cells at 10 uM relative to control; conditions: values are per cent of control
Outline: as §1

HCT-15 = assay: Growth inhibition of human HCT15 cells at 10 uM relative to control; conditions: values are per cent of control
Outline: as §1

EKVX = assay: Growth inhibition of human EKVX cells at 10 uM relative to control; conditions: values are per cent of control
Outline: as §1

CCRF-CEM = assay: Growth inhibition of human CCRF-CEM cells at 10 uM relative to control; conditions: values are per cent of control
Outline: as §1

[4] = Growth inhibition of human RPMI8266 cells at 10 uM relative to control; conditions: values are per cent of control
Outline: as §1

Malme-3M = assay: Growth inhibition of human MALME-3M cells at 10 uM relative to control; conditions: values are per cent of control
Outline: as §1

OVCAR-5 = assay: Growth inhibition of human OVCAR5 cells at 10 uM relative to control; conditions: values are per cent of control
Outline: as §1

SK-MEL-5 = assay: Growth inhibition of human SK-MEL-5 cells at 10 uM relative to control; conditions: values are per cent of control
Outline: as §1

HCT-116 = assay: Growth inhibition of human HCT116 cells at 10 uM relative to control; conditions: values are per cent of control
Outline: as §1

cells [5] = conditions: Homo sapiens, Cancer cell lines; remark: listed apart in the source
786-0 = assay: Growth inhibition of human 786-0 cells at 10 uM relative to control; conditions: values are per cent of control
Outline: as §1

UACC-257 = assay: Growth inhibition of human UACC257 cells at 10 uM relative to control; conditions: values are per cent of control
Outline: as §2

DU-145 = assay: Growth inhibition of human DU145 cells at 10 uM relative to control; conditions: values are per cent of control
Outline: as §1

IGROV-1 = assay: Growth inhibition of human IGROV1 cells at 10 uM relative to control; conditions: values are per cent of control
Outline: as §1

NCI-H23 = assay: Growth inhibition of human NCI-H23 cells at 10 uM relative to control; conditions: values are per cent of control
Outline: as §1

SK-MEL-28 = assay: Growth inhibition of human SK-MEL-28 cells at 10 uM relative to control; conditions: values are per cent of control
Outline: as §1

UO-31 = assay: Growth inhibition of human UO31 cells at 10 uM relative to control; conditions: values are per cent of control
Outline: as §2

KM12 = assay: Growth inhibition of human KM12 cells at 10 uM relative to control; conditions: values are per cent of control
Outline: as §1

HOP-62 = assay: Growth inhibition of human HOP62 cells at 10 uM relative to control; conditions: values are per cent of control
Outline: as §1

cells [6] = conditions: Homo sapiens, Cancer cell lines; remark: listed apart in the source
SNB-75 = assay: Growth inhibition of human SNB75 cells at 10 uM relative to control; conditions: values are per cent of control
Outline: as §2

NCI-H322M = assay: Growth inhibition of human NCI-H322M cells at 10 uM relative to control; conditions: values are per cent of control
Outline: as §1

SNB-19 = assay: Growth inhibition of human SNB19 cells at 10 uM relative to control; conditions: values are per cent of control
Outline: as §1

COLO 205 = assay: Growth inhibition of human COLO205 cells at 10 uM relative to control; conditions: values are per cent of control
Outline: as §1

T47D = assay: Growth inhibition of human T47D cells at 10 uM relative to control; conditions: values are per cent of control
Outline: as §2

## O=C(/C=C/c1cn(CCc2ccccc2)nn1)NO
Leukemia cell
  inhibition at 10 µM: 7%
Cells [1]
  inhibition at 10 µM: 45%
SF-295
  growth, % of control at 10 µM: 51.8%
MDA-MB-435
  growth, % of control at 10 µM: 21.9%
MDA-MB-468
  growth, % of control at 10 µM: 56%
SW-620
  growth, % of control at 10 µM: 31.1%
OVCAR-4
  growth, % of control at 10 µM: 77.5%
PC-3
  growth, % of control at 10 µM: 37.2%
Cells [2]
  inhibition at 10 µM: 48%
SN12C
  growth, % of control at 10 µM: 64.8%
MDA-MB-231
  growth, % of control at 10 µM: 60.3%
Melanoma cell
  inhibition at 10 µM: 33%
CAKI-1
  growth, % of control at 10 µM: 52.9%
MCF7
  growth, % of control at 10 µM: 63.7%
NCI-H460
  growth, % of control at 10 µM: 62.5%
HOP-92
  growth, % of control at 10 µM: -9.64%
OVCAR-3
  growth, % of control at 10 µM: 61.3%
A549
  growth, % of control at 10 µM: 54.2%
UACC-62
  growth, % of control at 10 µM: 18.1%
ACHN
  growth, % of control at 10 µM: 29.3%
SK-OV-3
  growth, % of control at 10 µM: 57%
MOLT-4
  growth, % of control at 10 µM: 3.77%
M14
  growth, % of control at 10 µM: 44.7%
NCI-H226
  growth, % of control at 10 µM: 76.5%
Cells [3]
  growth percent at 10 µM: 46%
A498
  growth, % of control at 10 µM: 52.4%
U-251
  growth, % of control at 10 µM: 40.7%
TK-10
  growth, % of control at 10 µM: 57.7%
SF-539
  growth, % of control at 10 µM: 72.8%
SF-268
  growth, % of control at 10 µM: 57.2%
NCI/ADR-RES
  growth, % of control at 10 µM: -13.7%
NCI-H522
  growth, % of control at 10 µM: 27.7%
HCC 2998
  growth, % of control at 10 µM: 69.2%
K562
  growth, % of control at 10 µM: 30.5%
HL-60(TB)
  growth, % of control at 10 µM: -10.7%
LOX IMVI
  growth, % of control at 10 µM: 44.9%
OVCAR-8
  growth, % of control at 10 µM: 26.5%
SK-MEL-2
  growth, % of control at 10 µM: 45.8%
HT-29
  growth, % of control at 10 µM: 56.9%
BT-549
  growth, % of control at 10 µM: 78%
HCT-15
  growth, % of control at 10 µM: 75.8%
EKVX
  growth, % of control at 10 µM: 44.6%
CCRF-CEM
  growth, % of control at 10 µM: 7.44%
[4]
  growth, % of control at 10 µM: 1.76%
Malme-3M
  growth, % of control at 10 µM: 15.9%
OVCAR-5
  growth, % of control at 10 µM: 23.5%
SK-MEL-5
  growth, % of control at 10 µM: 35.5%
HCT-116
  growth, % of control at 10 µM: 5.49%
Cells [5]
  growth percent at 10 µM: 40%
786-0
  growth, % of control at 10 µM: 26.3%
UACC-257
  growth, % of control at 10 µM: 19.5%
DU-145
  growth, % of control at 10 µM: 35.5%
IGROV-1
  growth, % of control at 10 µM: 44.6%
NCI-H23
  growth, % of control at 10 µM: 68.4%
SK-MEL-28
  growth, % of control at 10 µM: 42.6%
UO-31
  growth, % of control at 10 µM: 37.4%
KM12
  growth, % of control at 10 µM: 67.8%
HOP-62
  growth, % of control at 10 µM: 13.3%
Cells [6]
  inhibition at 10 µM: 58%
SNB-75
  growth, % of control at 10 µM: 35.1%
NCI-H322M
  growth, % of control at 10 µM: 66%
SNB-19
  growth, % of control at 10 µM: 90%
COLO 205
  growth, % of control at 10 µM: 53.9%
T47D
  growth, % of control at 10 µM: 32.8%
